Compound activity deposited in PubChem BioAssay by The Scripps Research Institute Molecular Screening Center.
This is a sample that favours compounds with a hit; in the whole collection about 1.9% have one here.
M4 ag: CHRM4 agonism in calcium assay; P08173; CHO-K1 hM4/Gqi5, Fluo-8 calcium fluorescence; vehicle 0%, full acetylcholine response 100%; activation, % at 3 µM; 360,000 tested, 0.14% active;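 active = activation above the run mean over all test wells plus 3 SD, cut at about 32% in these data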;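 also: peak over basal fluorescence ratio per well then scaled between controls; 0% = DMSO wells and 100% = acetylcholine at EC100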
Target sequence (P08173 whole entry, looked up): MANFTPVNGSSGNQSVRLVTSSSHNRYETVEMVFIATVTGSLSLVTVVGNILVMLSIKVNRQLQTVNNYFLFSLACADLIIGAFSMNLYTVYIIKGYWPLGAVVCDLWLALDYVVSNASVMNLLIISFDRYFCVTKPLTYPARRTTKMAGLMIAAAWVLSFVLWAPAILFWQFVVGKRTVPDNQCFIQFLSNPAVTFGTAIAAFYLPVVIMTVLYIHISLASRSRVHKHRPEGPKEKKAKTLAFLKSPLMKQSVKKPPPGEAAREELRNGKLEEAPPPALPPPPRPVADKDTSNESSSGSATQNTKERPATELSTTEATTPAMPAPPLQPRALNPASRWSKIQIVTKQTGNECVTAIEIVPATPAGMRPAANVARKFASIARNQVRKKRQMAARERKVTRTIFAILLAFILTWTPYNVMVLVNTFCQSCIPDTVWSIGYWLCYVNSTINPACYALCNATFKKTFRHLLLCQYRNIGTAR
CHRM4 PAM: potentiates acetylcholine response at human M4 receptor | P08173 | CHO-K1 hM4/Gqi5, Fluo-8 calcium fluorescence, ACh EC20; 0% = ACh EC20, 100% = maximal ACh | activation, % at 3 µM | 360,000 tested, 0.4% active;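 active = activation above its plate's cutoff, the mean activation of sample wells plus 3 SD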
CHRM5 agonist: agonists of human muscarinic M5 receptor (CHRM5). P08912. CHO-K1 hM5 cells, Fluo-8 calcium fluorescence; 0% DMSO wells, 100% maximal acetylcholine response. activation, % at 3 µM. 360,000 tested, 0.19% active;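 active = activation above the run's mean over test compounds plus 3 SD, cut at about 23% in these data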;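 also: signal is peak over basal fluorescence ratio across the kinetic read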
M5 PAM: potentiates acetylcholine response at human M5 receptor | P08912 | CHO-K1 hM5, Fluo-8 calcium, ACh EC20 PAM; 0% = ACh EC20, 100% = ACh EC100 | activation, % at 3 µM | 360,000 tested, 0.3% active;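 active = activation above the run cutoff, the mean activation of all test compounds plus 3 SD, cut at about 18% in these data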
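System: CHO-K1 cell line with stable human muscarinic M5 receptor expression | Also added: EC20 acetylcholine as agonist stimulus | Compound: One concentration, 3 µM final (nominal) | Timing: Fluo-8 loading 80 min at 37 °C plus 30 min room temperature | Measured by: Fluo-8 calcium dye fluorescence, kinetic read | Read-out basis: % activation, ACh-normalized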
CHRM5 antagonist: CHRM5 antagonism in calcium assay; P08912; CHO-hM5 cells, Fluo-8 calcium fluorescence, ACh EC80; inhibition, % at 3 µM; 360,000 tested, 0.59% active; AID 624040;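 active = inhibition above a per-plate cutoff, the mean of that plate's test compounds plus 3 SD, cut at about 27% in these data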;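 also: 0% = acetylcholine EC80 with DMSO and 100% = DMSO without agonist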
CHRM4 antagonist: CHRM4 antagonism in calcium assay; CHO-hM4 cells, ACh EC80, Fluo-8 calcium fluorescence; inhibition, % at 3 µM; 360,000 tested, 0.73% active;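 active = inhibition above its plate's cutoff, the mean inhibition of sample wells plus 3 SD, cut at about 27% in these data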;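 also: 0% = acetylcholine EC80 with DMSO and 100% = DMSO without agonist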
* hit, by the source's call.

Screening Cc1ccc(OCC(=O)NCc2ccccc2)c([N+](=O)[O-])n1 returned M4 ag 1.5, CHRM4 PAM 10.7, CHRM5 agonist -1.4, M5 PAM -6.4, CHRM5 antagonist 2.5 and CHRM4 antagonist 2.2.
`COc1cccc(Nc2nc(C(N)Cc3ccc(C(F)(F)F)cc3)cs2)n1` (stereo not drawn) gave M4 ag 8.6, CHRM4 PAM 14.7, CHRM5 agonist 3.6, M5 PAM 6.0, CHRM5 antagonist 9.3 and CHRM4 antagonist 12.3.
Screening O=C(O)CC(SCC(=O)Nc1ccccc1)C(=O)O (stereo not drawn) returned M4 ag 0.5, CHRM4 PAM 22.0*, CHRM5 agonist 1.1, M5 PAM 5.8, CHRM5 antagonist -2.0 and CHRM4 antagonist -12.3.
Cc1cc(C(=O)N/N=C2/CC(C)CC(C)(C)C2)c(C)o1 (stereo not drawn) was read as M4 ag 0.3, CHRM4 PAM 25.8*, CHRM5 agonist -1.4, M5 PAM -3.8, CHRM5 antagonist -8.6 and CHRM4 antagonist -4.2.
`COc1ccccc1CNc1nc(NCC2CC2)nc2ccsc12` gave M4 ag 19.7, CHRM4 PAM -6.5, CHRM5 agonist 2.3, M5 PAM -12.6, CHRM5 antagonist 7.5 and CHRM4 antagonist -6.4.
COC(=O)CNC(=S)NC(=O)c1ccc(C(C)(C)C)cc1 was read as M4 ag -0.9, CHRM4 PAM -22.5, CHRM5 agonist -16.5, M5 PAM -19.7, CHRM5 antagonist 7.8 and CHRM4 antagonist 26.8*.
`CCCCCn1c(SCC#N)nc2cc(C(=O)NCC3CCCO3)ccc2c1=O` (stereo not drawn) gave M4 ag 2.5, CHRM4 PAM 6.6, CHRM5 agonist 1.3, M5 PAM 1.9, CHRM5 antagonist 1.1 and CHRM4 antagonist 8.2.
`COc1ccc2c(c1)Cc1sc(NC(=O)c3ccccc3)nc1-2` gave M4 ag 4.8, CHRM4 PAM 17.5*, CHRM5 agonist 4.8, M5 PAM 4.0, CHRM5 antagonist 3.2 and CHRM4 antagonist -8.5.
Screening COc1cccc(CNC(=O)COC(=O)CCS(=O)(=O)c2ccc(C)cc2)c1 returned M4 ag 0.6, CHRM4 PAM 9.3, CHRM5 agonist -3.0, M5 PAM 4.6, CHRM5 antagonist 6.3 and CHRM4 antagonist 6.4.
`COc1ccc(OCC(=O)N/N=C/c2ccc(N(C)C)cc2)cc1` gave M4 ag 1.0, CHRM4 PAM 21.6*, CHRM5 agonist -2.4, M5 PAM -4.2, CHRM5 antagonist 20.5 and CHRM4 antagonist -2.6.
C=CCN(Cc1nc(-c2ccccc2)no1)C(=O)c1ccoc1C was read as M4 ag 6.0, CHRM4 PAM -7.0, CHRM5 agonist -4.3, M5 PAM -4.4, CHRM5 antagonist 13.8 and CHRM4 antagonist -10.1.
For CCOC(=O)c1cnc2c(CC)cccc2c1NCCN1CCOCC1 the results were M4 ag 1.5, CHRM4 PAM -12.9, CHRM5 agonist -7.9, M5 PAM -1.5, CHRM5 antagonist 27.5* and CHRM4 antagonist 5.6.
Screening CCC(=O)c1ccc(OCC(O)CN2CCN(C(c3ccccc3)c3ccccc3)CC2)cc1 (stereo not drawn) returned M4 ag 1.0, CHRM4 PAM -13.8, CHRM5 agonist -6.0, M5 PAM -27.7, CHRM5 antagonist 15.6 and CHRM4 antagonist 44.3*.
`CN(c1ccccc1)S(=O)(=O)c1ccc(NC(=O)c2ccccc2)cc1` gave M4 ag 4.5, CHRM4 PAM -7.8, CHRM5 agonist -2.0, M5 PAM -10.4, CHRM5 antagonist 8.7 and CHRM4 antagonist 5.0.
Screening O=C(Cc1ccc(Cl)cc1)Nc1cccnc1 returned M4 ag 0.9, CHRM4 PAM 27.7*, CHRM5 agonist 0.6, M5 PAM 0.7, CHRM5 antagonist -6.6 and CHRM4 antagonist -8.2.
For Cc1occc1C(=O)N/N=C/c1ccc(N(C)C)cc1 the results were M4 ag 0.6, CHRM4 PAM -1.4, CHRM5 agonist 4.2, M5 PAM 20.1*, CHRM5 antagonist -14.9 and CHRM4 antagonist -4.5.
CCCC1=NN2C(=N)/C(=C\c3cc(C)n(Cc4ccccc4)c3C)C(=O)N=C2S1 was read as M4 ag 42.2*, CHRM4 PAM -15.6, CHRM5 agonist 36.1*, M5 PAM -29.7, CHRM5 antagonist 11.5 and CHRM4 antagonist 0.9.
Screening CCOC(=O)C1CCN(S(=O)(=O)c2cn(C)c(=O)n(C)c2=O)CC1 returned M4 ag 0.6, CHRM4 PAM -12.6, CHRM5 agonist -1.1, M5 PAM -10.9, CHRM5 antagonist 10.3 and CHRM4 antagonist 32.0*.
Screening O=C(CN(Cc1ccco1)C(=O)c1ccc(F)cc1F)Nc1ccccc1C(F)(F)F returned M4 ag 1.3, CHRM4 PAM 23.4*, CHRM5 agonist 0.2, M5 PAM 9.9, CHRM5 antagonist -4.8 and CHRM4 antagonist -10.2.
COc1cc(C(=O)C(=O)N2CCN(c3ccccc3)CC2)cc2ccccc12 was read as M4 ag 5.1, CHRM4 PAM 3.5, CHRM5 agonist 0.5, M5 PAM 18.5*, CHRM5 antagonist -18.9 and CHRM4 antagonist -18.5.
`CC(=O)Nc1ccc2nc(-c3ccc(Br)o3)[nH]c2c1` gave M4 ag 2.9, CHRM4 PAM 22.9*, CHRM5 agonist 0.5, M5 PAM 0.5, CHRM5 antagonist 7.3 and CHRM4 antagonist -6.0.
`CN(CC(=O)Nc1cccc2ccccc12)C(=O)c1ccc(F)cc1F` gave M4 ag 3.2, CHRM4 PAM 23.1*, CHRM5 agonist -0.4, M5 PAM -0.4, CHRM5 antagonist 9.5 and CHRM4 antagonist -12.4.
For COc1ccc(C2c3c(ncn(CCCO)c3=N)Oc3ccc4ccccc4c32)cc1 (stereo not drawn) the results were M4 ag 18.8, CHRM4 PAM -8.7, CHRM5 agonist -4.4, M5 PAM -9.6, CHRM5 antagonist 7.2 and CHRM4 antagonist 0.1.
`CN1C(=O)/C(=C/c2ccc(OCc3ccc(F)cc3)cc2)N(C)C1=S` gave M4 ag 0.2, CHRM4 PAM -1.9, CHRM5 agonist -0.6, M5 PAM -0.8, CHRM5 antagonist -1.9 and CHRM4 antagonist 0.1.
`CC(=O)C1=C(C)NC(SCC(=O)c2ccc(F)cc2)=C(C#N)C1c1ccco1` (stereo not drawn) gave M4 ag 11.6, CHRM4 PAM 18.4*, CHRM5 agonist -0.3, M5 PAM -5.7, CHRM5 antagonist 7.5 and CHRM4 antagonist -3.0.
Cc1ccc(S(=O)(=O)CCc2nc3ccccc3[nH]2)cc1 was read as M4 ag 1.9, CHRM4 PAM -6.2, CHRM5 agonist 0.4, M5 PAM -1.2, CHRM5 antagonist 10.0 and CHRM4 antagonist 0.6.
